p97 ATPase inh: blocks human p97 ATPase activity; AID 1481; recombinant p97 ATPase, Kinase-Glo ATP luminescence, 3 h; inhibition, % at 8 µM; 220,000 compounds, 0.42% hits; in the data active means inhibition above about 15%
Target sequence (P55072 whole entry, looked up): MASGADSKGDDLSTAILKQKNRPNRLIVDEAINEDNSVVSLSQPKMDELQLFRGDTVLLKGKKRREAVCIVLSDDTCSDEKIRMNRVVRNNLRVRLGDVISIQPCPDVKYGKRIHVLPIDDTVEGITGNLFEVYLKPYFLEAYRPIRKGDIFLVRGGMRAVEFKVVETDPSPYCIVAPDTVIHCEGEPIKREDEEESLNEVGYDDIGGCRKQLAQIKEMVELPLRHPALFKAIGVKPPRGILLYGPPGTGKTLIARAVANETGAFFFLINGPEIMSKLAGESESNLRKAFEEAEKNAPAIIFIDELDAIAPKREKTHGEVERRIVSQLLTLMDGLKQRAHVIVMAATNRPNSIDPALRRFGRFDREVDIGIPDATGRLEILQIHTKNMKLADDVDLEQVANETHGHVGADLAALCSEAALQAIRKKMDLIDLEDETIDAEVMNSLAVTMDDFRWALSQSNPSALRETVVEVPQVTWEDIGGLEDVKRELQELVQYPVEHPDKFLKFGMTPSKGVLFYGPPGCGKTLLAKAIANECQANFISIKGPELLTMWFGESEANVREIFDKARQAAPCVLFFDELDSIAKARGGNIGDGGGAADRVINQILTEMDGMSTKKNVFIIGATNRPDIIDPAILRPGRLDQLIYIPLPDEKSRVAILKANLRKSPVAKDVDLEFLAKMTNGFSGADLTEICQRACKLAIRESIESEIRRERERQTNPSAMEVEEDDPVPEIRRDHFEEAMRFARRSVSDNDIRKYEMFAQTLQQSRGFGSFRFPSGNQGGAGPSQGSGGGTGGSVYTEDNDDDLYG
UPR XBP1 act: adaptive UPR (XBP1) activation | activation, % at 20 µM | AID 463104 | CHO-XBP1 luciferase reporter, IRE1-XBP1 UPR activation, luminescence; percent of tunicamycin response, DMSO as zero | 330,000 compounds, 0.33% hits;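 active means versus positive control, 20 µM dose yields 30% or more activation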
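Signal: luciferase luminescence; Assay system: CHO-XBP1 luciferase reporter cells; Amount: one thousand reporter cells per well; Dosing: 20 µM single concentration, DMSO 1%; Benchmarks: high control tunicamycin 10 µg/mL final, low control DMSO vehicle only; Schedule: 6 h compound exposure at 37 °C, 5% CO2; Evaluation: percent activation relative to tunicamycin reference.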
CHOP UPR activ: apoptotic UPR (CHOP) activation; CHO-CHOP luciferase reporter, luminescence; percent of tunicamycin response over DMSO baseline; AID 449763; 330,000 compounds, 0.34% hits; activation, % at 10 µM;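 active means at 10 µM dose, activation of 40% or more, normalized to positive control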
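System: CHO-CHOP luciferase reporter cell line | Buffer or medium: F12 medium containing 10% fetal bovine serum | Doses: One dose, 10 µM in 0.5% DMSO | Times: 6 h compound exposure at 37 °C after overnight seeding | Signal: Luciferase luminescence | Read-out: % activation vs tunicamycin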
CHOP inhibitor: inhibitors of CHOP induction in ER stress response. CHO-K1 CHOP-promoter luciferase, tunicamycin-induced, 15-18 h. inhibition, % at 10 µM. 220,000 compounds, 3.8% hits. AID 2732;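 active means compounds that reduced the stress-induced luciferase reporter signal by more than about 70% of percent inhibition, limit read from the data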
NS3 helicase inh: blocks Hepatitis C virus NS3 helicase unwinding. NS3 helicase DNA unwinding, Cy5 molecular beacon fluorescence. inhibition, % at 10.9 µM. 290,000 compounds, 0.56% hits. AID 1800;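 active means inhibition above the mean of all tested compounds plus 3 SD, set per campaign, cut at about 35% in these data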
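System: Hepatitis C virus NS3 helicase domain fragment enzyme | Reagent: Annealed dual-labelled DNA beacon duplex, ATP-started | Compound dosing: 10.9 µM single point, 0.8% DMSO | Incubation: 1 h reaction at 25 °C, ATP-initiated | Technique: Cy5 fluorescence | Evaluation: Percent inhibition from t60/t0 fluorescence ratio | Benchmarks: Low DMSO, high thioflavine S at 110 µM | Replication: Singlicate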
PfM18AAP inh: PfM18AAP enzyme inhibition | recombinant PfM18AAP, H-Glu-NHMec fluorogenic cleavage | inhibition, % at 7.35 µM | 290,000 compounds, 1.2% hits | AID 1822;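 active means inhibition above the campaign mean inhibition over all tested compounds plus 3 SD, cut at about 28% in these data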
UPR XBP1 confirm: adaptive UPR (XBP1) activation, confirmed; 1,000 compounds, 63% hits; activation, % at 20 µM; shares compounds with UPR XBP1 act; CHO-XBP1 IRE1-XBP1 luciferase reporter, luminescence;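 active means reporter signal at least 30% of the positive control's activation in two or more of four replicate wells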
Numbers stand for hits; . = inactive; / = no result given. An excerpt weighted towards active compounds, which were near 4.5% of everything screened.

SMILES	p97 ATPase inh	UPR XBP1 act	CHOP UPR activ	CHOP inhibitor	NS3 helicase inh	PfM18AAP inh	UPR XBP1 confirm
CCn1c(O)c(C(C#N)=C2N=c3ccccc3=N2)c2ccccc21	.	34	.	.	.	.	.
CC(Oc1ccccc1Cl)C(=O)Nc1ccccc1C(=O)N1CCOCC1 (centres undefined)	/	32	.	/	.	.	.
O=C(Nc1cccnc1)c1sc(Nc2ccccc2F)nc1-c1ccccc1	.	38	.	.	.	.	.
CN1CCC/C1=C/C=C1\SC(=S)NC1=O	.	/	/	.	.	.	/
CCOC(=O)c1sc2nc(-c3ccco3)c3c(c2c1N)CC(C)(C)OC3	/	.	.	/	/	/	/
O=c1cc(CN2CCN(c3ccccc3)CC2)c2cc(O)c(-c3ccccc3)cc2o1	.	60	.	.	.	.	113
Cc1ccc2oc(C(Cl)(Cl)Cl)cc(=O)c2c1	.	112	.	.	.	.	121
CC(C)=CC1C(C(=O)Nc2ccc(S(=O)(=O)N3CCOCC3)cc2)C1(C)C (centres undefined)	/	.	.	/	/	/	/
CCSc1nnc(NC(=O)C2CSC3(C)CCC(=O)N23)s1 (centres undefined)	/	.	.	/	/	/	/
COc1ccc(-c2n[nH]c(C)c2-c2cscn2)c(O)c1	.	.	.	.	.	.	/
Cc1cc(C)c(C#N)c(SCC(=O)N2CCCCC2)n1	.	34	.	.	.	.	.
COc1ccc(NC(=O)CSc2nc3n[nH]c(C)c3c(=N)n2-c2ccc(Cl)c(C)c2)cc1OC	/	34	.	/	.	.	.
Cc1c(/C=N/Nc2ccc([N+](=O)[O-])cn2)c2ccccc2n1Cc1ccccc1	.	.	.	.	.	.	/
CC1(C)Cc2nc3oc4c(=O)n(CC(=O)Nc5cccc(Cl)c5)cnc4c3cc2CO1	.	59	.	.	.	.	.
O=C(Cn1c2ccccc2c(=O)c2cc([N+](=O)[O-])ccc21)Nc1ccccc1Cl	.	118	.	.	.	.	80
COC(CNC(=O)c1coc2nc3ccccc3nc12)OC	.	.	.	.	.	.	/
CCOc1ccc(N(C)C(=O)CCc2nnc3ccc(N4CCCCC4)nn23)cc1	/	.	.	/	.	.	/
O=[N+]([O-])c1cccc(/C=C/c2ccc3cccc(O)c3n2)c1	/	98	.	/	.	.	158
O=C(Nc1ccc(Oc2ccc(NC(=O)Nc3ccccc3Cl)cc2)cc1)Nc1ccccc1Cl	.	44	.	94	.	.	54
CCOc1cccc2sc(N(CCCN(C)C)C(=O)c3ccc(S(=O)(=O)N4CCc5ccccc5C4)cc3)nc12	/	35	.	/	.	.	.
CC(C)=CCc1c2c(c3occ(-c4ccc(O)cc4)c(=O)c3c1O)C=CC(C)(C)O2	.	56	.	76	.	.	50
O=C(CN1CCCCC1)Nc1c2c(nc3ccccc13)N(c1ccccc1)CC2	.	56	.	86	.	.	.
COc1ccc(/C=N/NC(=O)c2ccc(CSc3nc(C)cc(C)n3)cc2)cc1O	.	.	.	.	.	.	/
COc1cc(/C=N/NC(=O)NC23CC4CC(CC(C4)C2)C3)ccc1O	/	44	.	/	.	.	.
COc1ccc2oc(-c3ccc(C)c(NC(=O)c4ccc(N5CCOCC5)c([N+](=O)[O-])c4)c3)nc2c1	.	119	.	.	.	.	140
SMILES	p97 ATPase inh	UPR XBP1 act	CHOP UPR activ	CHOP inhibitor	NS3 helicase inh	PfM18AAP inh	UPR XBP1 confirm
c1ccc(SSc2ccccc2)cc1	.	49	.	.	.	.	.
Cc1ccc(CNC(=O)c2ccc3c(=O)n4c(-c5ccc(C)cc5)csc4nc3c2)cc1	/	46	.	79	/	/	120
Cc1ccc(C(C[N+](=O)[O-])c2c(-c3ccccc3O)[nH][nH]c2=O)cc1 (centres undefined)	.	31	.	.	.	.	.
NNC(=O)C1COc2cc3ccccc3cc2O1 (centres undefined)	/	.	.	/	.	.	/
CCOC(=O)C1=C(C)N=C2SC(C(=O)OC)=CC(=O)N2C1c1ccc(F)cc1 (centres undefined)	.	132	.	.	.	.	103
CN(C)c1ncc(S(=O)(=O)c2ccc(Cl)cc2)c(-c2ccccc2)n1	.	.	.	.	.	.	/
O=C(Nc1ccccc1)c1ccccc1CCc1ccccc1	.	.	.	.	.	.	/
CCN=C1S/C(=C\c2cn(CC(=O)NCc3ccco3)c3ccccc23)C(=O)N1CC	/	116	.	/	.	.	97
O=C(OCC(=O)N1CCc2ccccc2C1)c1ccc(F)cc1Cl	/	.	.	/	/	/	/
CCOC(=O)c1c(NC(=O)C[n+]2ccccc2)sc2c1CCCC2	.	.	.	.	.	.	/
COc1ccccc1-n1cc(-c2ccc(C)cc2)[nH]c1=S	/	.	.	/	.	.	/
CC(C)(C)OC(=O)CNC(=O)c1nc[nH]c1C(=O)N1CCNCC1	/	.	.	/	/	/	/
Oc1ccc(/C=N\Nc2nncc(-c3ccccc3)n2)cc1	.	.	.	.	.	.	/
COC(=O)CSc1nc(N)c2c3c(sc2n1)C(c1ccccc1)SC(c1ccccc1)C3 (centres undefined)	.	38	.	.	.	.	.
C=CCn1c(SCC(=O)Nc2cc(C)on2)nnc1-c1ccccc1F	/	.	.	/	/	/	/
COc1cc([C@@H]2c3cc4c(cc3[C@@H](O)[C@H]3COC(=O)[C@H]23)OCO4)cc(OC)c1O[Si](C)(C)C(C)(C)C	/	58	.	87	/	/	48
Cc1nc(C)c(-c2ccnc(/N=C/NO)n2)s1	.	.	.	.	.	.	/
CCc1cc(=O)oc2c(C)c(OCC(=O)N3CCC(C(=O)O)CC3)ccc12	/	.	.	/	.	.	/
O=C(CSc1nnc(-c2cccs2)n1-c1ccccc1)c1ccc2c(c1)OCCO2	/	61	.	/	/	/	.
Cc1sc(NC(=O)c2ccco2)c(C(c2cccnc2)N2CCN(c3ccc(F)cc3)CC2)c1C (centres undefined)	.	33	.	/	.	.	.
CC(C)(C)c1ccc2c(c1)C(=O)c1ccccc1C2=O	.	.	.	.	.	.	/

Bioassay records deposited in PubChem BioAssay by several laboratories.
